Reference: ChEMBL document CHEMBL4725226, “Discovery of a new potent inhibitor of mushroom tyrosinase (Agaricus bisporus) containing 4-(4-hydroxyphenyl)piperazin-1-yl moiety” (Bioorg Med Chem, 2020)
Activity calls are given as the source filed them. The rule behind the calls is not given here.

Legend:
[1] = target: Mushroom tyrosinase (Agaricus bisporus, UniProt O42713+Q00024+C7FF04+C7FF05); assay: Inhibition of diphenolase activity of mushroom tyrosinase using L-Dopa as substrate preincubated with substrate for 10 mins followed by enzyme addition and measured after 5 mins
Procedure, shortened: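 Diphenolase assay: sample (5–300 µM) with 1.25 mM L-DOPA in 0.05 M sodium acetate pH 6.8, preincubated 10 min at 25 °C; mushroom tyrosinase (333 U/mL stock) added last. Linear A475 rise followed up to 5 min; % inhibition, IC50 interpolated from dose-response curves; three replicates. Kojic acid standard at 8–35 µM.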

[2] = system: HeLa; assay: Cytotoxicity against human HeLa cells assessed as cell viability at 4 to 10 uM measured after 48 hrs by MTT assay; assay type: cell-based; details: dose 4-10 µM
Procedure, shortened: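 HeLa grown in DMEM with 10% FBS, 2 mM L-glutamine, penicillin/streptomycin, 37 °C, 5% CO2; seeded at 3 × 10^4/mL. Exposed 48 h to compound (4–100 µM in DMSO, DMSO-only control), then MTT (0.5 mg/mL final) 3 h at 37 °C, lysed in DMSO, OD 560 nm; mean ± SD of triplicates.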

[3] = Antioxidant activity assessed as ABTS radical scavenging activity incubated in dark for 1 min; assay type: functional
Procedure, shortened: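 ABTS radical cation generated from 7 mM ABTS plus 2.45 mM potassium persulfate (final), held dark at room temperature 24 h, then diluted to A734 0.700 ± 0.02. Sample added, kept dark at room temperature 1 min; drop in A734 read against a Trolox standard curve.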

[4] = target: T1, Mushroom tyrosinase (Agaricus bisporus) (UniProt O42713+Q00024+C7FF04+C7FF05); assay: Noncompetitive inhibition of diphenolase activity of mushroom tyrosinase assessed as decrease in Vmax with constant Km at 2 to 8 uM using 0.6 to 5 mM L-dopa as substrate by Lineweaver-Burk double reciprocal plot analysis; details: dose microM 2-8
[5] = target: T1, Mushroom tyrosinase (Agaricus bisporus); assay: Potency index, ratio of kojic acid IC50 to test compound IC50 for diphenolase activity of mushroom tyrosinase using L-Dopa as substrate preincubated with substrate for 10 mins followed by enzyme addition and measured after 5 mins

| SMILES | IC50 [1] [µM] | also measured |
| --- | --- | --- |
| O=C(CN1CCC(Cc2ccc(F)cc2)CC1)N1CCN(c2ccc(O)cc2)CC1 | 4.49 |  |
| O=C(CN1CCC(Cc2ccccc2)CC1)N1CCN(c2ccc(O)cc2)CC1 | 3.8 | Activity [2]: Non-Toxic; EC50 [3]: 18.1 µM; inhibition [4]: Active; Ratio IC50 [5]: 5 |
| O=C(CN1CCC(Cc2ccccc2)CC1)N1CCN(c2ccccc2)CC1 | 80.86 |  |
| O=C(CCN1CCC(Cc2ccccc2)CC1)N1CCN(c2ccccc2)CC1 | 57.5 |  |
| Cc1c(C)c2c(c(C)c1O)CCC(C)(C(=O)O)O2 (stereo not drawn) [TROLOX] |  | EC50 [3]: 13 µM |
| O=C(CN1CCC(Cc2ccc(F)cc2)CC1)N1CCN(c2ccccc2)CC1 | 9.6 |  |

The next lines start with results.

| IC50 [1] [µM] | SMILES | also measured |
| --- | --- | --- |
| 6.06 | O=C(CCN1CCC(Cc2ccc(F)cc2)CC1)N1CCN(c2ccc(O)cc2)CC1 |  |
| 23.36 | O=C(CCN1CCC(Cc2ccc(F)cc2)CC1)N1CCN(c2ccccc2)CC1 |  |
| 4.03 | O=C(CCN1CCC(Cc2ccccc2)CC1)N1CCN(c2ccc(O)cc2)CC1 |  |
